Bioassay records: PubChem BioAssay, several laboratories
ABCG2 inh: blocks JC-1 efflux by human ABCG2 transporter. Q9UNQ0. IgMXP3 cells, flow cytometry. inhibition, % at 6.6 µM. actives 0.1% (n = 190,000). AID 1325;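 active means inhibition above 80%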;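 further: 0% = DMSO and 100% = nicardipine control wells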
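Test system: IgMXP3 (ABCG2) plus far-red-tagged CCRF-Adr (ABCB1) cells. Reagent: JC-1 dye as substrate. Timing: 10 min exposure at 25 °C with rotation, no wash. Measured by: flow cytometric JC-1 green MFI at 530 nm. Read-out: percent efflux inhibition, scaled nicardipine 100% to DMSO 0%. Control set: nicardipine and DMSO wells.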
Lmaj promast: Leishmania major promastigote growth inhibition. actives 9% (n = 200,000). Leishmania major promastigotes, resazurin fluorescence viability. inhibition, % at 10 µM; in the data active means inhibition above about 50%;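 further: promastigotes grown with compound for 44 hours at 28 °C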
RAM inhibit: blocks the yeast RAM network. S. cerevisiae dse1pr::URA3 reporter, 5-FOA growth OD615, 2 d; analog-sensitive cbk1-as2 kinase mutant strain. inhibition, % at 50 µM. actives 1.8% (n = 190,000). AID 868;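 active means inhibition above a set limit, 3 SD over mean compound inhibition, cut at about 8.4% in these data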;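 further: 0% = DMSO-only wells with no growth and 100% = 10 µM 1-NA-PP1 full growth; inhibition rescues growth on 5-FOA so higher OD means more RAM inhibition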
WT yeast gro inh: growth inhibition of WT yeast, mitochondrial fusion screen; inhibition, % at 10 µM; mitochondrial fusion phenotypic screen, WT strain; actives 2.1% (n = 190,000); in the data active means inhibition above about 58%; tested in S. cerevisiae
ABCB1 block: inhibitors of human ABCB1 transporter, ABCG2 counter-screen; actives 0.067% (n = 190,000); AID 1326; P08183; inhibition, % at 6.6 µM; CCRF-Adr cells, JC-1 efflux, flow cytometry; in the data active means inhibition above about 40%;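 further: 0% = vehicle and 100% = reference inhibitor; higher value means more JC-1 retained so stronger ABCB1 efflux block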
* = called active by the depositor; / = no result given. Most compounds without a hit are left out; they make up all but 12% or so of the library.

SMILES	ABCG2 inh	Lmaj promast	RAM inhibit	WT yeast gro inh	ABCB1 block
CCSc1nc2ccccc2c(=O)n1-c1c(C)n(C)n(-c2ccccc2)c1=O	2	-6	3	-1	0
CCOC(=O)c1c(C)oc2c1c(C=NCCO)c(O)c1ccccc12	8	-4	2	4	1
C=CCn1c(COc2ccc(OC)cc2)nnc1SCn1nnc2ccccc2c1=O	8	-2	2	1	1
CC(C)Oc1ccc2ccccc2c1C=O	7	0	-1	-2	1
O=C(N[C@@H](Cc1c[nH]c2ccccc12)C(=O)O)c1ccc(Cl)cc1	0	-5	8.9*	-16	0
O=C(Nc1ccc(N2CCCCC2)c(Cl)c1)c1ccc2c(c1)OCCO2	2	15	1	69*	0
CCOC(=O)N1CCN(C(=O)C2CCN(S(=O)(=O)c3cc(Cl)ccc3Cl)CC2)CC1	1	99*	2	18	0
Cc1c(Cl)cccc1NC(=O)CCN1CCCC(C)C1 (centres undefined)	1	10	1	7	0
c1ccc(Cc2noc(CN3CCC(CN4CCOCC4)CC3)n2)cc1	0	15	3	9	0
CCC(C)NS(=O)(=O)c1ccc(NC(=O)CCC2CCCCC2)cc1 (centres undefined)	3	-4	1	1	0
C=C(C)CN(CC)c1nc(N)c2c(N)nc3c(c2c1C#N)CC(=O)N3C12CC3CC(CC(C3)C1)C2	11	90*	5	21	1
C=CCc1ccc(O)c(-c2ccc(O)c(CC=C)c2)c1	6	17	-2	63*	0
CSCC[C@@H](Nc1nc(-c2ccccc2)nc2c1oc1ccccc12)C(=O)O	1	-11	4	10	0
CCOC(=O)C(NC(C)=O)C(OC(C)=O)c1cccc([N+](=O)[O-])c1 (centres undefined)	7	-5	1	-14	1
O=C(CCSc1nc(-c2ccco2)cc(C(F)(F)F)n1)NCCc1ccccc1	1	0	9.9*	6	0
O=C1c2ccccc2C(=O)c2cc(S(=O)(=O)Nc3ccccc3)ccc21	2	0	2	72*	0
COc1ccc(OC)c(C(c2nnnn2Cc2ccco2)N2CCN(C)CC2)c1 (centres undefined)	1	9	-1	1	0
Cn1c(N)c(C(=O)COc2ccc(C#N)cc2)c(=O)n(C)c1=O	21	-1	1	14	0
Cc1ccc(C2NC(=O)Cc3ccccc32)cc1 (centres undefined)	2	-5	0	0	1
Cc1cccc(C(=O)Oc2ccccc2/C=N/Nc2ccc([N+](=O)[O-])cc2)c1	1	98*	2	-3	0
c1ccc(-c2ccc(-c3nc(-c4ccccn4)no3)cc2)cc1	1	-4	6	78*	1
CCOC(=O)C1CCN(C(c2cc3ccc(C)cc3[nH]c2=O)c2nnnn2C2CCCCC2)CC1 (centres undefined)	9	88*	3	4	11
S=C(Nc1ccccc1Cl)N(CCCN1CCOCC1)Cc1ccccn1	-1	-4	2	-7	0
OC(COc1ccc(Cl)cc1)CN1C2=NCCCN2c2ccccc21 (centres undefined)	0	63*	0	-43	0
Cc1cccc(OCCCn2c(=O)sc3ccccc32)c1	3	3	1	15	0
SMILES	ABCG2 inh	Lmaj promast	RAM inhibit	WT yeast gro inh	ABCB1 block
COc1cc(/C=N/NC(N)=S)ccc1OCc1ccc(C)cc1	5	100*	5	14	1
OC1CCCN(Cc2ccc3ccc4cccc5ccc2c3c45)C1 (centres undefined)	-1	78*	0	16	0
Cc1ccc2nc(NC(=O)CCCc3nc4ccccc4s3)sc2c1	2	91*	4	31	0
O=C(CCN1CCOCC1)c1ccc(Br)cc1	-1	33	0	-7	0
CN(C)c1ccc(N=Nc2ccccc2C(=O)OCC(=O)N(C)c2ccccc2)cc1	23	11	10*	9	2
C=CCN1C(=O)C2C3CC(=O)C(c4ccccc43)C2C1=O (centres undefined)	0	3	-1	7	1
O=C(c1ccc(Cl)c(S(=O)(=O)N2CCOCC2)c1)N(c1ccccn1)C1CCCCC1	7	2	1	-1	1
CSc1ncc(Cl)c(C(=O)Nc2nnc(SC/C=C/c3ccccc3)s2)n1	0	-4	5	39	0
CN(C)C(=O)CSc1nc(SCC(=O)N(C)C)n(-c2ccccc2)n1	2	1	0	17	0
CCOC(=O)c1ccccc1Oc1c(F)c(F)nc(NCCO)c1F	4	82*	2	12	1
Fc1ccc(NC(=S)NCCc2ccccn2)cc1	10	3	1	-9	0
Cc1cc2ncn(/N=C/c3ccc([N+](=O)[O-])s3)c2cc1C	4	100*	1	86	-1
N/C(COc1cccc(C(F)(F)F)c1)=N\NC(=O)c1cccnc1Oc1ccccc1	1	-2	1	7	0
O=C(Nc1ccccc1)c1ccc(N2CCN(c3ccccn3)CC2)c(S(=O)(=O)N2CCOCC2)c1	11	35	0	-9	3
CCC1CCCCN1S(=O)(=O)c1ccc(C(=O)Nc2nnc(-c3ccccc3Cl)o2)cc1 (centres undefined)	0	99*	3	-6	0
COc1cccc(-c2nn(-c3ccccc3)cc2CN2CCCO2)c1	3	5	0	-7	1
Cc1ccc(C)c(OCCOCCN2CC(C)OC(C)C2)c1C (centres undefined)	27	91*	0	10	2
Clc1cccc(CN2CCC(Cc3ccccc3)CC2)c1	1	86*	0	48	-1
Nc1ccnn1Cc1ccncc1	1	-6	0	-19	0
COc1cc(/C=N/N=C(/N)c2nonc2N)cc(Br)c1OCc1ccccc1C	2	75*	6	13	0
CCCCC(c1nnnn1Cc1ccco1)N1CCN(C(=O)c2ccco2)CC1 (centres undefined)	0	59*	2	-18	1
Cc1nonc1OCCCNc1ccc([N+](=O)[O-])cc1Cl	1	-6	2	3	0
O=c1c2ccccc2[nH]c(=S)n1CCCN1CCN(C2CCCCC2)CC1	1	98*	3	-5	2
O=C(CSc1nc2ccccc2c(=O)n1Cc1ccco1)c1ccc(F)cc1	6	4	4	-5	1
